Results: ChEMBL document CHEMBL4373711, “Development of 3,5-Dinitrophenyl-Containing 1,2,4-Triazoles and Their Trifluoromethyl Analogues as Highly Efficient Antitubercular Agents Inhibiting Decaprenylphosphoryl-β-d-ribofuranose 2'-Oxidase” (J Med Chem, 2019)
In brackets after ≈: the same amount, converted by molar mass. Activity calls are given as the source filed them. The rule behind the calls is not given here.

Assays:
[1] = system: Mycobacterium avium; assay: Antimycobacterial activity against Mycobacterium avium CNCTC My 330/88 after 14 days; assay type: functional; details: CNCTC My 330/88, 336 h
Method in brief: (§1)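 M. avium was tested by microdilution in Šula's semisynthetic medium, with compounds dissolved in DMSO and serially diluted from 1000 down to 1. Inoculum was a 1.0 McFarland suspension diluted 10-5. Plates were incubated at 37 °C and read at 14 and 21 days. […] Isoniazid and rifampicin served as standards.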

[2] = system: Pseudomonas aeruginosa; assay: Antibacterial activity against Pseudomonas aeruginosa ATCC 27853 CCM 3955 at highest concentration measured after 24 to 48 hrs by alamar blue dye based broth microdilution assay; assay type: functional, organism-based
[3] = system: Mycobacterium kansasii; assay: Antimycobacterial activity against Mycobacterium kansasii CNCTC My 235/80 after 7 days; assay type: functional; details: CNCTC My 235/80, 168 h
Method in brief: (§2)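 Microdilution in Šula's semisynthetic medium; compounds in DMSO at 32–0.03 µM. Inoculum from 1.0 McFarland suspension diluted 10-4. […] Isoniazid and rifampicin as reference drugs.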

[4] = system: Mycobacterium kansasii; assay: Antimycobacterial activity against Mycobacterium kansasii CNCTC My 235/80 after 14 days; assay type: functional; details: CNCTC My 235/80, 336 h; method in brief: as §2
[5] = system: Candida parapsilosis; assay: Antifungal activity against Candida parapsilosis ATCC 22019 CCM 8260 at highest concentration measured after 24 to 48 hrs by alamar blue dye based broth microdilution assay; assay type: functional, organism-based
[6] = system: Mycobacterium tuberculosis; assay: Antimycobacterial activity against Mycobacterium tuberculosis H37Rv CNCTC My 331/88 after 21 days; assay type: functional; details: H37Rv CNCTC My 331/88, 504 h
Method in brief: (§3)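 M. tuberculosis strains (H37Rv and clinical MDR/XDR isolates) tested by microdilution in Šula's semisynthetic medium. Compounds were dissolved in DMSO and tested at 32 to 0.03 µM in twofold steps. Inoculum was a 1.0 McFarland suspension diluted 10-3. Plates were incubated at 37 °C and read at 14 and 21 days.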

[7] = system: Candida tropicalis; assay: Antifungal activity against Candida tropicalis ATCC 750 CCM 8264 at highest concentration measured after 24 to 48 hrs by alamar blue dye based broth microdilution assay; assay type: functional, organism-based
[8] = system: Aspergillus flavus; assay: Antifungal activity against Aspergillus flavus CCM 8363 at highest concentration measured after 24 to 48 hrs by alamar blue dye based broth microdilution assay; assay type: functional, organism-based
[9] = system: Mycobacterium avium; assay: Antimycobacterial activity against Mycobacterium avium CNCTC My 330/88 after 21 days; assay type: functional; details: CNCTC My 330/88, 504 h; method in brief: as §1
[10] = system: Klebsiella pneumoniae; assay: Antibacterial activity against Klebsiella pneumoniae at highest concentration measured after 24 to 48 hrs by alamar blue dye based broth microdilution assay; assay type: functional, organism-based
[11] = system: Mycobacterium kansasii; assay: Antimycobacterial activity against Mycobacterium kansasii CNCTC My 235/80 after 21 days; assay type: functional; details: CNCTC My 235/80, 504 h; method in brief: as §2
[12] = biological target: T1, Decaprenylphosphoryl-beta-D-ribose oxidase (Mycobacterium tuberculosis (strain ATCC 25618 / H37Rv)) (UniProt P9WJF1); assay: Inhibition of DprE1 in Mycobacterium tuberculosis H37Rv assessed as accumulation of trehalose monomycolates at 10 times MIC measured after 24 hrs in presence of [14C]-acetate by TLC-based autoradiography
T1 sequence (whole entry): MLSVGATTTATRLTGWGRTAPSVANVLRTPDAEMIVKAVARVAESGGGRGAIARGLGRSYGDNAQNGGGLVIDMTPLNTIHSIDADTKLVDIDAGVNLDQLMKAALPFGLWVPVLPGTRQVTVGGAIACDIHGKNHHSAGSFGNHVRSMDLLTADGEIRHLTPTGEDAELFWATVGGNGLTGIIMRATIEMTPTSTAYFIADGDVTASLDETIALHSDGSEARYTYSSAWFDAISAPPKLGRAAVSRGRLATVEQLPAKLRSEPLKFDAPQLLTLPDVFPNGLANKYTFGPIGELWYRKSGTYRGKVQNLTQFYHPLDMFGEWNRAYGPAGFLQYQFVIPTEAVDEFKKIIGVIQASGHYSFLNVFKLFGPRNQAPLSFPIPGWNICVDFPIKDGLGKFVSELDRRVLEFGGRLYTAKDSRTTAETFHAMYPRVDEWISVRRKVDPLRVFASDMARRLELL
Method in brief: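 M. tuberculosis H37Rv cultures were exposed to compound at final 10× or 100× MIC, or to DMSO, together with [14C]-acetate at 1 µCi/ml final. After 24 h, lipids were extracted in CHCl3/CH3OH (2:1) for 2 h at 65 °C and given two Folch washes. Extracts were run on TLC in CHCl3/CH3OH/H2O (20:4:0.5), then autoradiographed for 7 days at -80 °C.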

[13] = system: Candida albicans; assay: Antifungal activity against Candida albicans ATCC 24433 CCM 8320 at highest concentration measured after 24 to 48 hrs by alamar blue dye based broth microdilution assay; assay type: functional, organism-based
[14] = system: Escherichia coli; assay: Antibacterial activity against Escherichia coli ATCC 25922 CCM 3954 at highest concentration measured after 24 to 48 hrs by alamar blue dye based broth microdilution assay; assay type: functional, organism-based
[15] = biological target: T2, Decaprenylphosphoryl-beta-D-ribose oxidase (Mycobacterium smegmatis (strain ATCC 700084 / mc(2)155)) (UniProt A0R607); assay: Inhibition of DprE1 in Mycolicibacterium smegmatis MC2 155 lysate assessed as reduction in epimerization of P[14C]RPP to DP[14C]A at 700 uM measured after 1.5 hrs in presence of NADH by TLC-based autoradiography; assay type: subcellular
T2 sequence (whole entry): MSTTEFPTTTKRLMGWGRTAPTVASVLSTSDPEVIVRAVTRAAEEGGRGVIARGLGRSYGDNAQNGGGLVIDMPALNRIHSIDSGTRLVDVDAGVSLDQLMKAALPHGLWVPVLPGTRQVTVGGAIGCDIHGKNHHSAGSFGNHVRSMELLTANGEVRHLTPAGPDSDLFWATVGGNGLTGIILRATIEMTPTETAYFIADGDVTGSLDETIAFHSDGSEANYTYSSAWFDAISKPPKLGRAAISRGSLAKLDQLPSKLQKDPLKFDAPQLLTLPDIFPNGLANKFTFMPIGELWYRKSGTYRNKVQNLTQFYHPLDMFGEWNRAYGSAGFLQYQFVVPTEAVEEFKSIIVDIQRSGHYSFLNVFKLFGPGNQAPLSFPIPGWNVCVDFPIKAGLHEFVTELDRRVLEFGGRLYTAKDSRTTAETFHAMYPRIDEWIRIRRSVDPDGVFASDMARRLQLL
Method in brief: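 Cell-free DPA synthesis used a membrane/cell-envelope fraction (430 µg), spun at 100 000 × g, from sonicated M. smegmatis mc2155. The fraction was incubated 1.5 h with 15,000 dpm P[14C]RPP and NADH. BTZ was used at 70 µM and test compounds at 700 µM final, both added from DMSO stocks. Lipids were extracted, 25% was resolved by TLC, and autoradiography ran 8 days at -80 °C.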

[16] = system: Mycobacterium tuberculosis; assay: Antimycobacterial activity against XDR Mycobacterium tuberculosis Praha 131 after 14 days; assay type: functional; details: Praha 131, 336 h; method in brief: as §3
[17] = system: Staphylococcus epidermidis; assay: Antibacterial activity against Staphylococcus epidermidis at highest concentration measured after 24 to 48 hrs by alamar blue dye based broth microdilution assay; assay type: functional, organism-based
[18] = system: Mycobacterium tuberculosis; assay: Antimycobacterial activity against Mycobacterium tuberculosis H37Rv CNCTC My 331/88 after 14 days; assay type: functional; details: H37Rv CNCTC My 331/88, 336 h; method in brief: as §3

Structure (SMILES) | MIC99 [1] [µM] | Activity [2] | MIC99 [3] [µM] | MIC99 [4] [µM] | Activity [5] | MIC99 [6] [µM] | Activity [7] | Activity [8] | MIC99 [9] [µM] | Activity [10] | MIC99 [11] [µM] | inhibition [12] | Activity [13] | Activity [14] | DprE1 inhibition (active/not active) [15] | MIC99 [16] [µM] | Activity [17] | MIC99 [18] [µM]
O=[N+]([O-])c1cc(-c2nnc(SCc3ccccc3)n2Cc2ccccc2)cc([N+](=O)[O-])c1 | 125 (≈ 55.9 µg/mL) | inactive | 0.03 (≈ 0.0134 µg/mL) | 0.03 (≈ 0.0134 µg/mL) | inactive | 0.03 (≈ 0.0134 µg/mL) | inactive | inactive | 125 (≈ 55.9 µg/mL) | inactive | 0.03 (≈ 0.0134 µg/mL) | inactive | inactive | inactive | Active | 0.03 (≈ 0.0134 µg/mL) | inactive | 0.03 (≈ 0.0134 µg/mL)
COc1ccc(CSc2nnc(-c3cc([N+](=O)[O-])cc([N+](=O)[O-])c3)n2Cc2ccccc2)cc1 | 62 (≈ 29.6 µg/mL) | inactive | 0.03 (≈ 0.0143 µg/mL) | 0.03 (≈ 0.0143 µg/mL) | inactive | 0.03 (≈ 0.0143 µg/mL) | inactive | inactive | 62 (≈ 29.6 µg/mL) | inactive | 0.03 (≈ 0.0143 µg/mL) | inactive | inactive | inactive | Active | 0.03 (≈ 0.0143 µg/mL) | inactive | 0.03 (≈ 0.0143 µg/mL)
O=[N+]([O-])c1cc(-c2nnc(SCc3ccccc3)n2Cc2ccccc2)cc(C(F)(F)F)c1 | 250 (≈ 118 µg/mL) | inactive | 0.03 (≈ 0.0141 µg/mL) | 0.03 (≈ 0.0141 µg/mL) | inactive | 0.03 (≈ 0.0141 µg/mL) | inactive | inactive | 250 (≈ 118 µg/mL) | inactive | 0.03 (≈ 0.0141 µg/mL) | Active | inactive | inactive | Active | 0.06 (≈ 0.0282 µg/mL) | inactive | 0.03 (≈ 0.0141 µg/mL)
COc1ccc(Cn2c(SCc3cc([N+](=O)[O-])cc([N+](=O)[O-])c3)nnc2-c2ccccc2)cc1 | 250 (≈ 119 µg/mL) | inactive | 1 (≈ 0.478 µg/mL) | 2 (≈ 0.955 µg/mL) | inactive | 2 (≈ 0.955 µg/mL) | inactive | inactive | 250 (≈ 119 µg/mL) | inactive | 2 (≈ 0.955 µg/mL) | inactive | inactive | inactive | inactive | 2 (≈ 0.955 µg/mL) | inactive | 1 (≈ 0.478 µg/mL)
CCCCCCn1c(SCc2cc([N+](=O)[O-])cc([N+](=O)[O-])c2)nnc1-c1ccccc1 | 250 (≈ 110 µg/mL) | inactive | 1 (≈ 0.442 µg/mL) | 1 (≈ 0.442 µg/mL) | inactive | 2 (≈ 0.883 µg/mL) | inactive | inactive | 250 (≈ 110 µg/mL) | inactive | 2 (≈ 0.883 µg/mL) | inactive | inactive | inactive | inactive | 2 (≈ 0.883 µg/mL) | inactive | 1 (≈ 0.442 µg/mL)
COc1ccc(CSc2nnc(-c3cc([N+](=O)[O-])cc(C(F)(F)F)c3)n2Cc2ccccc2)cc1 | 250 (≈ 125 µg/mL) | inactive | 0.5 (≈ 0.25 µg/mL) | 0.5 (≈ 0.25 µg/mL) | inactive | 0.5 (≈ 0.25 µg/mL) | inactive | inactive | 250 (≈ 125 µg/mL) | inactive | 0.5 (≈ 0.25 µg/mL) | Active | inactive | inactive | Active | 0.5 (≈ 0.25 µg/mL) | inactive | 0.5 (≈ 0.25 µg/mL)
